Assay [1] is described as follows: Ratio of MIC for Pseudomonas aeruginosa PAO1 to MIC for Escherichia coli W3110PA. The class given is functional.
The test system of assay [2] is Escherichia coli. The assay is described as follows: Antimicrobial activity against Escherichia coli W3110PA after 22 hrs by MTT assay. It is filed as functional. In a few lines: (§1)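 Broth microdilution (modified NCCLS) in 96-well plates, LB medium with 5% DMSO; 2-fold compound series spanning 0.0005–1, 0.0025–5 or 0.024–50 µg/mL. Cells grown to OD600 0.6, diluted 100-fold, added to wells; 22 h at 37 °C, then MTT (1 mg/mL) 3 h at 37 °C. MIC = lowest concentration with no visible colour change; triplicate.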

The subject of assay [3] is Escherichia coli. Briefly: Ratio of MIC for wild type Escherichia coli W3110 to MIC for Escherichia coli CMR300. It is filed as functional.
Assay [4] relates to Pseudomonas aeruginosa. Briefly: Antimicrobial activity against Pseudomonas aeruginosa PAO1 after 22 hrs by MTT assay. The class given is functional. The note with it: PAO1, 22 h. In a few lines:
as §1

Assay [5] concerns Escherichia coli. Briefly: Antimicrobial activity against Escherichia coli CMR300 after 22 hrs by MTT assay. The class given is functional. The following applies: CMR300, 22 h. The gist of the method:
as §1

Assay [6] deals with Escherichia coli. The assay is described as follows: Antimicrobial activity against wild type Escherichia coli W3110 after 22 hrs by MTT assay. The class given is functional. The following applies: W3110, 22 h. In a few lines: as §1
The subject of assay [7] is Francisella novicida. The assay is described as follows: Ratio of LPC-011 MIC to compound MIC for Francisella novicida U 112 after 22 hrs by MTT assay. The class given is functional, Francisella tularensis subsp. novicida.
For assay [8], the system named is Francisella novicida. The assay is described as follows: Antimicrobial activity against Francisella novicida U 112 after 22 hrs by MTT assay. It is filed as functional, Francisella tularensis subsp. novicida. The note with it: Francisella tularensis, U 112, 22 h. In a few lines:
(§2)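 Broth microdilution in triplicate (modified NCCLS) in LB with 5% DMSO, using 2-fold compound series over 0.0005–1, 0.0025–5 or 0.024–50 µg/mL. Cells grown to OD600 0.6 were diluted 100-fold into the wells and incubated 22 h at 37 °C. A 1 mg/mL MTT solution was added for 3 h more at 37 °C. MIC = lowest concentration with no visible yellow-to-black colour change.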

Assay [9] has as its system Vibrio cholerae. The assay is described as follows: Antimicrobial activity against Vibrio cholerae P4 after 22 hrs by MTT assay. It is filed as functional. The note with it: P4, 22 h. The gist of the method: as §2
Assay [10] relates to Klebsiella pneumoniae. The assay is described as follows: Antimicrobial activity against Klebsiella pneumoniae 43816 after 22 hrs by MTT assay. The following applies: Klebsiella pneumoniae, 43816, 22 h. It is filed as functional. The gist of the method: as §1
Assay [11] deals with Salmonella typhimurium. The assay is described as follows: Antimicrobial activity against Salmonella enterica typhimurium LT2 after 22 hrs by MTT assay. The class given is functional, Salmonella enterica subsp. enterica serovar Typhimurium. The note with it: LT2, 22 h. In a few lines: as §1
For assay [12], the target named is T1, UDP-3-O-acyl-N-acetylglucosamine deacetylase (Escherichia coli K-12) (UniProt P0A725).
T1 sequence (whole entry): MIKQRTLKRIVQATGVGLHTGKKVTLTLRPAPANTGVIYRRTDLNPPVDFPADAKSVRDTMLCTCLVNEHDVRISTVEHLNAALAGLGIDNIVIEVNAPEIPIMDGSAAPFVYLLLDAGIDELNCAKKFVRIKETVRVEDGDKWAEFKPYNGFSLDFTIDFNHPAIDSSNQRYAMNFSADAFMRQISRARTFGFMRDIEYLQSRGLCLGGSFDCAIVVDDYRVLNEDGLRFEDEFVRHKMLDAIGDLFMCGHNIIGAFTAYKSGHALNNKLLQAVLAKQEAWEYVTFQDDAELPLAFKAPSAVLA
Briefly: Ratio of LPC-011 Ki to compound Ki for Escherichia coli LpxC enzyme.

For assay [13], the target named is T2, UDP-3-O-acyl-N-acetylglucosamine deacetylase (Escherichia coli K-12, UniProt P0A725).
T2 sequence (P0A725 whole entry): T1 sequence (whole entry)
Briefly: Inhibition of Escherichia coli LpxC enzyme using UDP-3-O-[(R)-3-hydroxymyristoyl]-N-acetyl glucosamine and [gamma-32P] UDP-3-O-[(R)-3-hydroxymyristoyl]-N-acetylglucosamine as substrate after 1 to 4 hrs.

Each structure is given as a SMILES string. In brackets after ≈: the same amount, converted by molar mass.

Regarding `Nc1ccc(C#CC#Cc2ccc(C(=O)N[C@@H](Cc3ccc(O)cc3)C(=O)NO)cc2)cc1`, the Ratio in assay [1] stood at 3; in assay [3], 80. For the same compound, the minimum inhibitory concentration (MIC) in [2] is 4.7 µg/mL (≈ 10.7 µM); in [4], 12.5 µg/mL (≈ 28.4 µM); in assay [5] it was 0.01 µg/mL (≈ 0.0228 µM); in [6], 0.8 µg/mL (≈ 1.82 µM).
Take `Nc1ccc(C#CC#Cc2ccc(C(=O)N[C@@H](Cc3c[nH]cn3)C(=O)NO)cc2)cc1`: the minimum inhibitory concentration (MIC) in assay [2] is 6.3 µg/mL (≈ 15.2 µM); in assay [4], 6.3 µg/mL (≈ 15.2 µM); in [5] it was 0.02 µg/mL (≈ 0.0484 µM); in assay [6], 0.4 µg/mL (≈ 0.967 µM). In addition, the Ratio in [3] came to 20.
Turning to `C[C@](O)(c1ccc(O)cc1)[C@H](NC(=O)c1ccc(C#CC#Cc2ccc(N)cc2)cc1)C(=O)NO`, the figures for the Ratio in assay [7] and in assay [3] were 2 and 300, respectively. The minimum inhibitory concentration (MIC) in assay [8] is 0.63 µg/mL (≈ 1.34 µM); in [9] it was 0.016 µg/mL (≈ 0.0341 µM); in [10], 0.16 µg/mL (≈ 0.341 µM); in [11], 0.05 µg/mL (≈ 0.106 µM); in [2], 0.5 µg/mL (≈ 1.06 µM); in assay [4], 0.7 µg/mL (≈ 1.49 µM). Further, the MIC in assay [5] was 0.0001 µg/mL (≈ 0.000213 µM); in assay [6] it was 0.03 µg/mL (≈ 0.0639 µM). In assay [12], the Ratio Ki was found to be 1.6. Also, affinity in assay [13] was put at a Ki of 0.024 nM.
With `Nc1ccc(C#CC#Cc2ccc(C(=O)N[C@@H](Cc3ccccc3)C(=O)NO)cc2)cc1`, the MIC is greater than 50 µg/mL in assay [2], greater than 50 µg/mL in assay [4], 0.014 µg/mL (≈ 0.0331 µM) in assay [5] and 6.3 µg/mL (≈ 14.9 µM) in [6]. Moreover, the Ratio in assay [3] stood at 450.
As to `C[C@@H](O)[C@H](NC(=O)c1ccc(C#Cc2ccc(CN3CCOCC3)cc2)cc1)C(=O)NO`, the MIC in assay [8] turned out to be 3.1 µg/mL (≈ 7.09 µM); in [9], 0.16 µg/mL (≈ 0.366 µM); in assay [10], 0.64 µg/mL (≈ 1.46 µM); in assay [11], 0.16 µg/mL (≈ 0.366 µM); in assay [2] it was 1.3 µg/mL (≈ 2.97 µM); in assay [4], 1.6 µg/mL (≈ 3.66 µM). The minimum inhibitory concentration (MIC) in assay [5] amounted to 0.01 µg/mL (≈ 0.0229 µM); in assay [6], 0.2 µg/mL (≈ 0.457 µM).
For the compound `Nc1ccc(C#CC#Cc2ccc(C(=O)N[C@@H](Cc3c[nH]c4ccccc34)C(=O)NO)cc2)cc1`, the MIC in assay [2] is greater than 50 µg/mL; in assay [4] it was greater than 50 µg/mL; in assay [5], 0.06 µg/mL (≈ 0.13 µM); in [6], 12.5 µg/mL (≈ 27 µM). In addition, the Ratio in [3] was determined as 208.
With `Nc1ccc(C#CC#Cc2ccc(C(=O)N[C@H](C(=O)NO)[C@H](O)c3ccc(O)cc3)cc2)cc1`, the minimal inhibitory concentration (MIC) in [2] was greater than 50 µg/mL; in assay [4], greater than 50 µg/mL; in [5], 0.15 µg/mL (≈ 0.329 µM); in assay [6], 50 µg/mL (≈ 110 µM). Further, the Ratio in assay [3] is on record as 333.
Take `C[C@@H](O)[C@H](NC(=O)c1ccc(C#CC#Cc2ccc(N)cc2)cc1)C(=O)NO`: the minimum inhibitory concentration (MIC) in [8] was found to be 2.5 µg/mL (≈ 6.62 µM); in assay [9] it was 0.01 µg/mL (≈ 0.0265 µM); in assay [10], 0.13 µg/mL (≈ 0.344 µM); in assay [11] it was 0.024 µg/mL (≈ 0.0636 µM); in assay [2], 0.32 µg/mL (≈ 0.848 µM); in [4] it was 0.32 µg/mL (≈ 0.848 µM). Also, the MIC is 0.001 µg/mL (≈ 0.00265 µM) in assay [5] and 0.03 µg/mL (≈ 0.0795 µM) in [6]. Also, the Ratio in assay [3] is recorded as 30.
Turning to `C[C@@](O)(c1ccc(O)cc1)[C@H](NC(=O)c1ccc(C#CC#Cc2ccc(N)cc2)cc1)C(=O)NO`, the MIC in assay [2] stood at 3.2 µg/mL (≈ 6.82 µM); in [4] it was 5 µg/mL (≈ 10.6 µM); in assay [5], 0.008 µg/mL (≈ 0.017 µM); in [6], 0.5 µg/mL (≈ 1.06 µM). Also, the Ratio in assay [3] is 62.
For `C[C@](O)(c1c[nH]nn1)[C@H](NC(=O)c1ccc(C#CC#Cc2ccc(N)cc2)cc1)C(=O)NO`, the Ratio in assay [7] was 2. Also, the MIC in [8] worked out at 1 µg/mL (≈ 2.25 µM); in assay [9], 0.03 µg/mL (≈ 0.0675 µM); in [10], 0.25 µg/mL (≈ 0.562 µM); in assay [11], 0.1 µg/mL (≈ 0.225 µM); in assay [2] it was 0.5 µg/mL (≈ 1.12 µM); in [4] it was 0.5 µg/mL (≈ 1.12 µM). In addition, the results for the MIC in assay [5] and in [6] were 0.004 µg/mL (≈ 0.009 µM) and 0.06 µg/mL (≈ 0.135 µM), respectively. The Ratio Ki in [12] worked out at 1.6. The compound also gave a Ki in [13] of 0.024 nM.
Take `Nc1ccc(C#CC#Cc2ccc(C(=O)N[C@H](C(=O)NO)[C@@H](O)c3ccc(O)cc3)cc2)cc1`: the MIC came to 0.9 µg/mL (≈ 1.98 µM) in [2], 1 µg/mL (≈ 2.2 µM) in [4], 0.003 µg/mL (≈ 0.00659 µM) in assay [5] and 0.13 µg/mL (≈ 0.285 µM) in [6]. Besides, the Ratio in assay [3] was 43.

(Values after ChEMBL document CHEMBL2417424, “Synthesis, structure, and antibiotic activity of aryl-substituted LpxC inhibitors” (J Med Chem, 2013).)
